In ChEMBL document CHEMBL3616369, “N-O-Isopropyl Sulfonamido-Based Hydroxamates as Matrix Metalloproteinase Inhibitors: Hit Selection and in Vivo Antiangiogenic Activity” (J Med Chem, 2015):
Calls of active or inactive are those of the source. The rule behind the calls is not given here.

Assays:
[1] = molecular target: T1, Interstitial collagenase (Homo sapiens, UniProt P03956); test: Inhibition of recombinant human activated-MMP1 using Mca-Lys-Pro-Leu-Gly-Leu-Dap(Dnp)-Ala-Arg-NH2 as fluorogenic substrate incubated for 4 hrs followed by substrate addition measured every 10 secs for 20 mins by fluorometric assay
T1 sequence (P03956 whole entry): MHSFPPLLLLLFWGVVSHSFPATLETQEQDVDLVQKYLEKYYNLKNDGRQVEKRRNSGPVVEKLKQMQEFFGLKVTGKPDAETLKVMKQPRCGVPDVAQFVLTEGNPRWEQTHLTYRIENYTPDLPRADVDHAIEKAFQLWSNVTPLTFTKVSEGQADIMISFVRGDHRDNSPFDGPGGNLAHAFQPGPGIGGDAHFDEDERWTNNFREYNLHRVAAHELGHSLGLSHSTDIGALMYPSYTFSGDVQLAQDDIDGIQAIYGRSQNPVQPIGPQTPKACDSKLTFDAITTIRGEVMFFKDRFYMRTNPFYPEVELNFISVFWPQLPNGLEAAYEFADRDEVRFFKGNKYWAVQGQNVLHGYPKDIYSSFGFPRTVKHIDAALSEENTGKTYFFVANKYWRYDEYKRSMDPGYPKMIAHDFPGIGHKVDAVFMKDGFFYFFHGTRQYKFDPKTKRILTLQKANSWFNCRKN
Outline: (§1)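 Recombinant human MMPs. Pro-forms activated with APMA: MMP-2 2 mM 1 h, MMP-9 1 mM 1 h, MMP-1 2 mM 2 h, MMP-13 1 mM 35 min, all 37 °C. MMP-3 activated with trypsin 4.4 µg/mL 30 min, then soybean trypsin inhibitor. Final enzyme 0.5 (MMP-2), 1.3 (MMP-9), 1.0 (MMP-14cd), 2.0 (MMP-1), 0.66 (MMP-13), 5 nM (MMP-3). Preincubated with inhibitor 4 h at 25 °C in Tris 50 mM pH 7.5, NaCl 150 mM, CaCl2 10 mM, Brij 35 0.05%, DMSO 1%. Substrate 2 µM final; fluorescence (ex 325/em 395 nm) every 10 s for 20 min. IC50 from vi/vo = 1/(1+[I]/IC50).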

[2] = molecular target: Stromelysin-1 (Homo sapiens, UniProt P08254); test: Inhibition of recombinant human activated-MMP3 using Mca-Lys-Pro-Leu-Gly-Leu-Dap(Dnp)-Ala-Arg-NH2 as fluorogenic substrate incubated for 4 hrs followed by substrate addition measured every 10 secs for 20 mins by fluorometric assay; outline: as §1
[3] = molecular target: T2, 72 kDa type IV collagenase (Homo sapiens, UniProt P08253); test: Inhibition of recombinant human activated-MMP2 using Mca-Lys-Pro-Leu-Gly-Leu-Dap(Dnp)-Ala-Arg-NH2 as fluorogenic substrate incubated for 4 hrs followed by substrate addition measured every 10 secs for 20 mins by fluorometric assay; outline: as §1
Target sequence in this assay (P08253 whole entry): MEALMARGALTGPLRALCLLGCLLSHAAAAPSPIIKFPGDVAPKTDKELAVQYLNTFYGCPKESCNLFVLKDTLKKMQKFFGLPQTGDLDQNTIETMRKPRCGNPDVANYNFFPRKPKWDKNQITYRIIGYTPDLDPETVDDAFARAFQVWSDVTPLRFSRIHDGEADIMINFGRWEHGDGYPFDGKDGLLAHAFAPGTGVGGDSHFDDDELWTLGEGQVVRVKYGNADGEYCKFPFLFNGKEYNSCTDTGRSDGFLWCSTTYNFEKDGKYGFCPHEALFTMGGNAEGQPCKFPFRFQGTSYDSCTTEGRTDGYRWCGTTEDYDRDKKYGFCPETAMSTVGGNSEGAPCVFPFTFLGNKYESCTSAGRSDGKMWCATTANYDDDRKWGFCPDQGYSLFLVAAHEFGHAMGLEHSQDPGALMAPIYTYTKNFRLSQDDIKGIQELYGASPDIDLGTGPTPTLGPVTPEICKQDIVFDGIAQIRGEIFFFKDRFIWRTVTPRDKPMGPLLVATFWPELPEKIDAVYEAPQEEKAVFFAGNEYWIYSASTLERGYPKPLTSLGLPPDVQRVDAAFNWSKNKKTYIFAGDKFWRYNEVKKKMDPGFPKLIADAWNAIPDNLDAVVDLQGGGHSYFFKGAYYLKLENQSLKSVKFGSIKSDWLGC

[4] = molecular target: T3, Matrix metalloproteinase-9 (Homo sapiens, UniProt P14780); test: Inhibition of recombinant human activated-MMP9 using Mca-Lys-Pro-Leu-Gly-Leu-Dap(Dnp)-Ala-Arg-NH2 as fluorogenic substrate incubated for 4 hrs followed by substrate addition measured every 10 secs for 20 mins by fluorometric assay; outline: as §1
[5] = molecular target: Matrix metalloproteinase-14 (Homo sapiens, UniProt P50281); test: Inhibition of recombinant human catalytic domain MMP14 using Mca-Lys-Pro-Leu-Gly-Leu-Dap(Dnp)-Ala-Arg-NH2 as fluorogenic substrate incubated for 4 hrs followed by substrate addition measured every 10 secs for 20 mins by fluorometric assay; outline: as §1
[6] = tested on: HUVEC; test: Inhibition of cell migration in human HUVEC at 0.001 to 10 uM after 6 hrs using modified Boyden chambers; format: functional, cell-based
Outline: (§2)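 Modified Boyden chamber. HUVEC (5x10^4), PBS-washed, in serum-free medium with or without inhibitor in upper compartment; 10% FBS or serum-free medium below. 8 µm polycarbonate filters coated with collagen 50 µg/mL (migration, 6 h) or matrigel 1 mg/mL (invasion, overnight). Cells on lower surface ethanol-fixed, stained, counted blind in eight fields. Three experiments in duplicate; one-way ANOVA.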

[7] = molecular target: T3, Matrix metalloproteinase-9; test: Inhibition of MMP9 gelatinase activity in human HUVEC by gel zymography
Outline: (§3)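 Gelatin zymography on 10% polyacrylamide gels with 0.1% gelatin and SDS, samples unheated. Gels renatured 30 min at room temperature. Either untreated-HUVEC conditioned medium run and gel lane slices developed overnight at 37 °C in developing buffer containing inhibitor, or medium from inhibitor-treated HUVEC developed overnight without inhibitor. Coomassie stained; bands quantified by densitometry.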

[8] = tested on: HUVEC; test: Inhibition of FBS-induced network efficiency of human HUVEC assessed as reduction of number of meshes at 0.001 to 10 uM after 6 hrs by matrigel assay; format: functional, cell-based
Outline: (§4)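 Matrigel (10 mg/mL) polymerized 1 h at 37 °C. HUVEC (50x10^4/well) in complete medium with 10% FBS, with or without inhibitor at various concentrations, layered on top. After 6 h, capillary-like organization imaged by inverted microscope; mesh number counted as tubulogenic efficiency.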

[9] = molecular target: T2, 72 kDa type IV collagenase; test: Inhibition of MMP2 gelatinase activity in human HUVEC at 0.1 uM by gel zymography; outline: as §3
Target sequence in this assay (P08253 110-660 limits assumed): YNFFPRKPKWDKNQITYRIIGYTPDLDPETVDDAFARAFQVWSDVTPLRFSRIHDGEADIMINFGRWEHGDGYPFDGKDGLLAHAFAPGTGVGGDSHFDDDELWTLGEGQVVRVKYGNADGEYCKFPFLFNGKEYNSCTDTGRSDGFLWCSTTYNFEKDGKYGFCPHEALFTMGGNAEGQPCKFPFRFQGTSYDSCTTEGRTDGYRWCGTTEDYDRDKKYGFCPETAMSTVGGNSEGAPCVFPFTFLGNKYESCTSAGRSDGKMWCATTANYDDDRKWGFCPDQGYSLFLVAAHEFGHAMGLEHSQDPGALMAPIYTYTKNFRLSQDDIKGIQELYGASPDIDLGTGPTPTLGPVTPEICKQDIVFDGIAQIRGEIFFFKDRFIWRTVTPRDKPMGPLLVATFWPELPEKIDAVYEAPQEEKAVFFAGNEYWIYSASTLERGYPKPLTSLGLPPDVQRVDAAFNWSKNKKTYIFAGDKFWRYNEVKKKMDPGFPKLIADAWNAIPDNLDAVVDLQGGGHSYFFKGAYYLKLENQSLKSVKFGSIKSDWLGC

[10] = tested on: HUVEC; test: Inhibition of FBS-induced capillary-like network organization in human HUVEC at 0.001 to 10 uM after 6 hrs by matrigel assay; format: functional, cell-based; outline: as §4
[11] = molecular target: T2, 72 kDa type IV collagenase; test: Inhibition of MMP2 gelatinase activity in human HUVEC by gel zymography; outline: as §3
Target sequence in this assay (P08253 110-660 limits assumed): as above

[12] = molecular target: T3, Matrix metalloproteinase-9; conditions: HUVEC, 0.1 uM
[13] = tested on: HUVEC; test: Inhibition of FBS-induced cell invasion in human HUVEC after overnight incubation using modified Boyden chambers; format: functional, cell-based; outline: as §2
[14] = tested on: HUVEC; test: Inhibition of FBS-induced cell invasion in human HUVEC at 0.001 to10 uM after overnight incubation using modified Boyden chambers; format: functional, cell-based; outline: as §2
[15] = molecular target: T3, Matrix metalloproteinase-9; test: Inhibition of MMP9 gelatinase activity in human HUVEC at 0.001 to 10 uM by gel zymography; outline: as §3
[16] = tested on: HUVEC; test: Inhibition of PMA-stimulated MMP2 mRNA expression in human HUVEC after 24 hrs by QT-PCR analysis; format: functional, cell-based
Outline: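 HUVEC starved, PMA pre-treated (30 nM, 3 h), then exposed to inhibitor for 24 h before RNA extraction. Real-time PCR with SYBR Green, 45 cycles (95 °C 10 s, 60 °C 15 s, 72 °C 15 s), with melting-curve check.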

[17] = molecular target: Collagenase 3 (Homo sapiens, UniProt P45452); test: Inhibition of recombinant human activated-MMP13 using Mca-Lys-Pro-Leu-Gly-Leu-Dap(Dnp)-Ala-Arg-NH2 as fluorogenic substrate incubated for 4 hrs followed by substrate addition measured every 10 secs for 20 mins by fluorometric assay; outline: as §1
[18] = tested on: HUVEC; test: Inhibition of PMA-stimulated MMP2 protein expression in human HUVEC after 24 hrs by Western blot analysis relative to control; format: functional
Outline: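 HUVEC (2x10^6) seeded, attached one day, starved 6 h in serum-free medium with 2% BSA. Pre-treated 3 h with 30 nM PMA, then exposed to inhibitor (10 µM) or DMSO vehicle for 24 h. Conditioned media and cell proteins collected. Equal protein on 10% SDS-PAGE, PVDF blot, milk block, anti-MMP-2, MMP-9 and β-actin antibodies, HRP/ECL detection.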

[19] = molecular target: T2, 72 kDa type IV collagenase; test: Inhibition of MMP2 gelatinase activity in human HUVEC at 0.001 to 10 uM by gel zymography; outline: as §3
Target sequence in this assay (P08253 110-660 limits assumed): as above

Chain of Stromelysin-1 (P08254 whole entry): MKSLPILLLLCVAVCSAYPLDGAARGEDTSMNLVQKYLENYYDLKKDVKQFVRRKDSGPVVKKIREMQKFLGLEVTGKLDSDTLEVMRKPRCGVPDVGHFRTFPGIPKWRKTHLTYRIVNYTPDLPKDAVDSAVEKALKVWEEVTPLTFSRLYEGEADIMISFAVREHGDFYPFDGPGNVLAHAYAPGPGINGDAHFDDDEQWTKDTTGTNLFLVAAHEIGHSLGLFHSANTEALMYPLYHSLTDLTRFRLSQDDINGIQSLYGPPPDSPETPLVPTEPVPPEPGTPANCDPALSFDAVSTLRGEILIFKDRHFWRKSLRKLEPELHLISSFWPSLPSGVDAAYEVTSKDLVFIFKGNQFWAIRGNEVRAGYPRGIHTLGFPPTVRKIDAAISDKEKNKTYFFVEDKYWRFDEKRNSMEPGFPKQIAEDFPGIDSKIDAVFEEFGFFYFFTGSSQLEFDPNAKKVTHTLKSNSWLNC
T3 sequence (P14780 whole entry, the tested form may be a part): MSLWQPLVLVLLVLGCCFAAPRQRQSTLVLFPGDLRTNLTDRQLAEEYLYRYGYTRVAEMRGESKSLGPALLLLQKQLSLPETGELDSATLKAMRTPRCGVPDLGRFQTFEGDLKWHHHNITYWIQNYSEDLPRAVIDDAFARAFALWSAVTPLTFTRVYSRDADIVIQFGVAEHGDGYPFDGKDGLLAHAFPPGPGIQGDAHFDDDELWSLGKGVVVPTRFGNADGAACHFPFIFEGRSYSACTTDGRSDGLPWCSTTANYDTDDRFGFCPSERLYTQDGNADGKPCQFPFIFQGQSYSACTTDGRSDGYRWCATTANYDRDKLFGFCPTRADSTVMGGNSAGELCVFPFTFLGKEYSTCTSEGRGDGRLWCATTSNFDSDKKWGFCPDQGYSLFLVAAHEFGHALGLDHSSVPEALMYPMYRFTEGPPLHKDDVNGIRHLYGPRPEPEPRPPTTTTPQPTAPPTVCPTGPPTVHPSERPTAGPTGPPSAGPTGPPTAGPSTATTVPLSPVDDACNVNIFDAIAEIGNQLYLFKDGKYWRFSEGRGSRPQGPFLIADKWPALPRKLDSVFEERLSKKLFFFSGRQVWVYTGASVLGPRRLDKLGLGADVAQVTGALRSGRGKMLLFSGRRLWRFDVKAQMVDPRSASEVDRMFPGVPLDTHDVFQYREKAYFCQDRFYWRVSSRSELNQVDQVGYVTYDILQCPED

Row | SMILES | IC50 [1] | IC50 [2] | IC50 [3] | IC50 [4] | IC50 [5] | inhibition [7] | inhibition [9] | inhibition [11] | inhibition [12] | inhibition [15] | IC50 [17] | inhibition [19] | inhibition [6] | inhibition [8] | inhibition [10] | inhibition [13] | inhibition [14] | inhibition [16] | fold change (FC) [18]
1 | CC(C)ON([C@H](CCNC(=O)Cc1ccccc1)C(=O)NO)S(=O)(=O)c1ccc(-c2ccccc2)cc1 | 1300 nM | 120 nM | 1.4 nM | 6.4 nM | – | – | – | – | – | – | – | – | – | – | – | – | – | – | –
2 | CC(C)ON([C@H](CCNC(=O)c1ccccc1)C(=O)NO)S(=O)(=O)c1ccc(-c2ccccc2)cc1 | 780 nM | 450 nM | 1.5 nM | 9 nM | – | – | – | – | – | – | – | – | – | – | – | – | – | – | –
3 | COc1ccc(-c2ccc(S(=O)(=O)N(OC(C)C)[C@H](CCNC(C)=O)C(=O)NO)cc2)cc1 | 660 nM | 20 nM | – | 2 nM | 23 nM | Dose-dependent effect | Active | Dose-dependent effect | Active | – | – | – | Active | Active | Active | Dose-dependent effect | – | – | –

Further molecules by falling IC50 [1], results first:

Row | IC50 [1] | IC50 [2] | IC50 [3] | IC50 [4] | IC50 [5] | inhibition [7] | inhibition [9] | inhibition [11] | inhibition [12] | inhibition [15] | IC50 [17] | inhibition [19] | SMILES | inhibition [6] | inhibition [8] | inhibition [10] | inhibition [13] | inhibition [14] | inhibition [16] | fold change (FC) [18]
4 | 26000 nM | – | 590 nM | 3900 nM | 5500 nM | – | – | – | – | inactive | 1800 nM | inactive | CC(=O)NCC[C@H](C(=O)NO)N(OC(C)C)S(=O)(=O)c1ccccc1 | inactive | inactive | inactive | – | inactive | inactive | 0.9
5 | 280 nM | 47 nM | – | 6.5 nM | – | – | – | – | – | – | – | – | CC(=O)NCC[C@H](C(=O)NO)N(OC(C)C)S(=O)(=O)c1ccc(-c2ccccc2)cc1 | – | – | – | – | – | – | –
